Assay results as given in ChEMBL document CHEMBL3868590, “Quambalarine B, a Secondary Metabolite from Quambalaria cyanescens with Potential Anticancer Properties” (J Nat Prod, 2016).

How the values were obtained:
[1] = Cmax in human; type: ADME
Jurkat [2] = test: Cytostatic activity against eFluor670-labelled human Jurkat cells assessed as live cells at 10 ng/ml measured on day 5 post dose by Hoechst-33258 staining-based FACS analysis (reference value: 97%); type: functional
NALM-6 [3] = test: Cytostatic activity against eFluor670-labelled human NALM6 cells assessed as live cells at 5 ng/ml measured immediately after compound addition by Hoechst-33258 staining-based FACS analysis (reference value: 95.8%); type: functional
NALM-6 [4] = test: Cytostatic activity against eFluor670-labelled human NALM6 cells assessed as live cells at 5 ng/ml measured on day 5 by Hoechst-33258 staining-based FACS analysis (reference value: 98.6%); type: functional
Jurkat [5] = test: Cytostatic activity against eFluor670-labelled human Jurkat cells assessed as live cells at 10 ng/ml measured on day 2 post dose by Hoechst-33258 staining-based FACS analysis (reference value: 97%); type: functional
NALM-6 [6] = test: Cytostatic activity against eFluor670-labelled human NALM6 cells assessed as live cells at 5 ng/ml measured on day 4 by Hoechst-33258 staining-based FACS analysis (reference value: 98.6%); type: functional
NALM-6 [7] = test: Cytostatic activity against eFluor670-labelled human NALM6 cells assessed as live cells at 5 ng/ml measured on day 3 by Hoechst-33258 staining-based FACS analysis (reference value: 98.6%); type: functional
Jurkat [8] = test: Cytostatic activity against eFluor670-labelled human Jurkat cells assessed as live cells at 10 ng/ml measured on day 3 post dose by Hoechst-33258 staining-based FACS analysis (reference value: 98.3%); type: functional
REH [9] = test: Cytostatic activity against eFluor670-labelled human REH cells assessed as live cells at 20 ng/ml measured on day 1 by Hoechst-33258 staining-based FACS analysis (reference value: 89.8%); type: functional
NALM-6 [10] = test: Cytostatic activity against eFluor670-labelled human NALM6 cells assessed as live cells at 5 ng/ml measured on day 2 by Hoechst-33258 staining-based FACS analysis (reference value: 97.7%); type: functional
REH [11] = test: Cytostatic activity against eFluor670-labelled human REH cells assessed as live cells at 20 ng/ml measured immediately after compound addition by Hoechst-33258 staining-based FACS analysis (reference value: 44.1%); type: functional
[12] = Cytotoxicity against PHA/LPS-stimulated CD3-positive T-lymphocytes in eFluor-670-labeled human PBMC assessed as divided cells at 5 ng/ml administered post 18 hrs of PHA/LPS-stimulation measured after 72 hrs by Hoechst-33258 staining-based FACS analysis (reference value: 24.2%); type: toxicity; details: t-cell
Procedure, shortened: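 PBMC were labelled with 1 μmol/L CPD, stimulated with PHA (5 μg/mL) plus LPS (1 μg/mL), and seeded at 3 × 10^5 cells/well in 300 μL. Compound was added after 18 h and left for 72 h. Cells were stained with anti-CD3. Unstimulated cells set the CPD+ gate. Proliferation index, division index and % divided were calculated for CPD+CD3+ Hoechst-negative cells.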

REH [13] = test: Cytostatic activity against eFluor670-labelled human REH cells assessed as live cells at 20 ng/ml measured on day 2 by Hoechst-33258 staining-based FACS analysis (reference value: 90.8%); type: functional
Jurkat [14] = test: Cytostatic activity against eFluor670-labelled human Jurkat cells assessed as live cells at 10 ng/ml measured on day 4 post dose by Hoechst-33258 staining-based FACS analysis (reference value: 97.3%); type: functional
REH [15] = test: Cytostatic activity against eFluor670-labelled human REH cells assessed as live cells at 20 ng/ml measured on day 4 by Hoechst-33258 staining-based FACS analysis (reference value: 88%); type: functional
Jurkat [16] = test: Cytostatic activity against eFluor670-labelled human Jurkat cells assessed as live cells at 10 ng/ml measured immediately after compound addition by Hoechst-33258 staining-based FACS analysis (reference value: 98.2%); type: functional
Jurkat [17] = test: Cytostatic activity against eFluor670-labelled human Jurkat cells assessed as live cells at 10 ng/ml measured on day 1 post dose by Hoechst-33258 staining-based FACS analysis (reference value: 98.2%); type: functional
REH [18] = test: Cytostatic activity against eFluor670-labelled human REH cells assessed as live cells at 20 ng/ml measured on day 5 by Hoechst-33258 staining-based FACS analysis (reference value: 85.6%); type: functional
NALM-6 [19] = test: Cytostatic activity against eFluor670-labelled human NALM6 cells assessed as live cells at 5 ng/ml measured on day 1 by Hoechst-33258 staining-based FACS analysis (reference value: 95.5%); type: functional

Cmax [1] [µM]	Compound	Activity (Jurkat [2]) [%]	Activity (NALM-6 [3]) [%]	Activity (NALM-6 [4]) [%]	Activity (Jurkat [5]) [%]	Activity (NALM-6 [6]) [%]	Activity (NALM-6 [7]) [%]	Activity (Jurkat [8]) [%]	Activity (REH [9]) [%]	Activity (NALM-6 [10]) [%]	Activity (REH [11]) [%]	Activity [12] [%]	Activity (REH [13]) [%]	Activity (Jurkat [14]) [%]	Activity (REH [15]) [%]	Activity (Jurkat [16]) [%]	Activity (Jurkat [17]) [%]	Activity (REH [18]) [%]	Activity (NALM-6 [19]) [%]
> 1000	CN(Cc1cnc2nc(N)nc(N)c2n1)c1ccc(C(=O)N[C@@H](CCC(=O)O)C(=O)O)cc1 [METHOTREXATE]	–	–	–	–	–	–	–	–	–	–	–	–	–	–	–	–	–	–
–	COc1cccc2c1C(=O)c1c(O)c3c(c(O)c1C2=O)C[C@@](O)(C(=O)CO)C[C@@H]3O[C@H]1C[C@H](N)[C@H](O)[C@H](C)O1 [DOXORUBICIN]	10.5	95.8	87.8	78.5	93.8	96.3	42.8	73.5	96.5	44.1	18.1	26.7	9.46	2.72	98.2	97	1.19	95.2
